These results are taken from paper PMC4979993 (Nature structural & molecular biology, 2011).

Data set [1] has as its system Aβ1–40. Briefly: cTCCD single-molecule analysis of Aβ1–40 aggregation. It counts as biochemical. An outline of the steps:
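Equimolar HiLyteFluor488- and HiLyteFluor647-labeled Aβ1–40 (2 μM) in SSPE pH 7.4, 37 °C, 200 rpm agitation; with or without clusterin at 1:1 molar. Sampled every 2–3 h and diluted to picomolar for two-colour confocal coincidence detection (1 ms bins, stage scanned 200 µm s⁻¹). Coincident bursts were scored as oligomers. Apparent size came from their brightness relative to non-coincident monomer bursts; n=3.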

The target in data set [2] is Aβ1–40 fibrils (Homo sapiens, UniProt P05067). Briefly: cTCCD analysis of disaggregation of Aβ1–40 fibrils. It counts as biochemical. The settings on record: for ΔG° (dimer) / ΔG° (larger oligomer): from steady state apparent size distributions. An outline of the steps: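 Fibrils grown statically from 8 μM labeled Aβ1–40, 72 h, 37 °C. Pelleted at ~10,000×g for 30 min, washed twice in SSPE pH 7.4, then resuspended. Where used, AlexaFluor647-labeled human serum clusterin was incubated with fibrils 12–16 h at 21 °C and unbound removed by centrifugation (100–200 nM bound). Released species tracked by cTCCD to plateau (~50 h). Rates fitted with monomolecular dissociation functions.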

Data set [3] concerns Aβ1–40. Briefly: TIRFM imaging of species in Aβ1–40 aggregation. It counts as biochemical. In outline: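 Dual-label HiLyteFluor488/HiLyteFluor647 Aβ1–40 (monomer stocks in pH 12 NaOH, ice-sonicated 30 min) diluted into SSPE pH 7.4. Incubated 24 h at 37 °C with 200 rpm agitation. Human serum-derived clusterin was added at 4 h where used. Species on surface imaged by two-colour TIRFM (488 and 633 nm excitation, split-EMCCD, 7.9 frames s⁻¹). Sizes compared by two-sample, two-tailed, independent t-test.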

Data set [4] deals with Aβ1–40 fibril formation. Briefly: Bulk aggregation / fibril formation of Aβ1–40. It counts as biochemical. The note with it: HiLyteFluor488 or HiLyteFluor647 label, control experiments.
The subject of data set [5] is amyloid fibrils. The settings on record: previous bulk measurements; cited from earlier work.
For data set [6] the following is noted: cited from earlier work.
Data set [7] concerns Aβ1–40 oligomers. Briefly: Formation and persistence of clusterin:Aβ complexes. The data set is classed as binding. An outline of the steps:
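HiLyteFluor488 or HiLyteFluor647-labeled Aβ1–40, from NaOH-solubilised monomer in SSPE pH 7.4, is aggregated at 37 °C, 200 rpm, with AlexaFluor647-labeled human serum clusterin at 1:1 molar ratio, or released from pre-formed clusterin-bound fibrils. Complexes are diluted to […] at 21 °C and sampled over time by two-colour coincidence detection (cTCCD). Persistence is compared by two-tailed t-tests.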

Data set [8] has as its system Aβ1–40 fibril formation. The note with it: cited from earlier work.
Where [9] appears, read: Disaggregation, without clusterin, n=3, s.d.
[10] abbreviates: Disaggregation, without clusterin, n=12, s.d.
The mark [11] stands for this setting: without clusterin, disaggregation, n=12.
The mark [12] stands for this setting: with clusterin, disaggregation, n=8.

Where “and” joins values, the source holds several entries; their conditions need not be identical. Equal values may be shown once. Entries after “also recorded” stand apart in the source; their conditions may differ.

In the case of amyloid-β1–40 [Aβ1–40], the “oligomers as share of total number of molecules” value in data set [1] (30 nM Aβ1–40, 37 °C) is on record as “approximately 1%”. The “concentration of oligomers formed” value in data set [1] (30 nM Aβ1–40, SSPE pH 7.4, 37 °C, agitation) is reported as 300 pM. Moreover, the “distribution of apparent oligomer sizes” value in data set [1] (600 nM – 2 µM and 30 nM, aggregation and disaggregation) is listed as “decreased exponentially with increasing apparent size; also recorded: effectively the same as that formed at a concentration of 30 nM; also recorded: approximately exponential decrease with apparent size”. In data set [1] (2 μM Aβ1–40, 37 °C), the “oligomers as share of total molecules at peak” value is “approximately 1%”. Moreover, the “decrease in monomer concentration during growth phase of fibril formation” value in data set [1] (2 μM Aβ1–40, 37 °C, agitation) amounted to 75%. For the same substance, the “peak concentration of stable oligomeric species” value in data set [1] (2 μM Aβ1–40, SSPE pH 7.4, 37 °C, agitation) is listed as ~ 20 nM. Moreover, the “ΔG° (dimer)” value in data set [1] (Aggregation, without clusterin, from steady state apparent size distributions, n=4, s.d.) is on record as −23.0 ± 2.9 (4) kJ mol^−1. Also, in data set [1] (cTCCD, apparent size), the “range of oligomer sizes formed” value is “dimers to 50mers”. Further, the “stability of the majority of soluble oligomeric species” value in data set [1] (~25–50 pM, 21 °C) is listed as “over three”. For the same substance, in data set [2] (setting [9]), the “ΔG° (dimer)” value is −18.2 ± 0.5 (3) kJ mol^−1, the “ΔH° (dimer)” value is −43.8 ± 24.5 (3) kJ mol^−1 and the “ΔS° dimer” value is given as −80.8 ± 83.5 (3) kJ mol^−1. Moreover, in data set [2] (setting [10]), the “ΔG° (larger oligomer)” value was −38.9 ± 2.7 (12) kJ mol^−1, the “ΔH° (larger oligomer)” value is −29.1 ± 0.3 (12) kJ mol^−1 and the “ΔS° larger than dimer” value is reported as 28.3 ± 1.1 (12) kJ mol^−1. Moreover, in data set [2] (setting [11]), the “Final concentration of all species” value is on record as 270 ± 20 (12) nM and the “Final concentration of oligomeric species” value is 0.16 ± 0.06 (12) nM. In addition, the “average size of species present” value in data set [3] (2 μM Aβ1–40 without clusterin, 24 h aggregation, s.e.m.) amounted to 1400 ± 200 nm. For the same substance, the “effect of fluorophores on bulk aggregation behavior” value in data set [4] is recorded as “neither fluorophore had any appreciable effect on the bulk aggregation behavior”. The “free energy of the formation of amyloid fibrils” value in data set [5] is “–36 kJ mol^−1”. Besides, in data set [6], the “Aβ1–40 clearance time in vivo” value is ~ 14 h and the “Aβ1–40 production time in vivo” value is listed as ~ 15 h.

Regarding “clusterin: extracellular chaperone protein, extracted from human serum”, in data set [1] (in presence of clusterin), the “effect on distribution of the sizes of Aβ1–40 oligomers” value is listed as “not substantially altered”. Also, in data set [2] (Disaggregation, with clusterin, n=4, s.d.), the “ΔG° (dimer)” value is −25.8 ± 2.6 kJ mol^−1 and −25.8 ± 2.6 (4) kJ mol^−1. The “ΔG° (larger oligomer)” value in data set [2] (Disaggregation, with clusterin, n=12, s.d.) is −43.9 ± 1.0 kJ mol^−1 and −43.9 ± 1.0 (12) kJ mol^−1. Further, the “effect on rate and extent of fibril disaggregation” value in data set [2] (clusterin bound to Aβ fibrils) is “decrease both the rate and the extent of fibril disaggregation”. Besides, the “Rate of clusterin release” value in data set [2] (with clusterin, disaggregation of fibrils, n=3, s.e.m.) is listed as “(9.8 ± 0.9)×10^−7 (3) s^−1”. The “Final soluble clusterin concentration” value in data set [2] (with clusterin, disaggregation, n=3) is 90 ± 14 (3) nM. Further, in data set [2] (setting [12]), the “Final concentration of all species” value is reported as 120 ± 20 (8) nM and the “Final concentration of oligomeric species” value is on record as 0.42 ± 0.1 (8) nM. Moreover, in data set [2] (with vs without clusterin, plateau region, n=8, P-value 0.0003, t-test), the “effect on monomer concentration” value is recorded as “decreased monomer concentration”. In data set [2] (with vs without clusterin, plateau region, n=8, P-value 0.002, t-test), the “effect on oligomer concentration / total oligomer population” value is listed as “increased oligomer concentration; also recorded: increase in the total oligomer population”. The “reduction in average size of species present” value in data set [3] (2 μM Aβ1–40, 24 h aggregation, 2 µM clusterin added at 4 h, P-value 0.01) is “approximately 50%”. The “binding to soluble oligomers” value in data set [7] (all oligomers found during aggregation and disaggregation) was “all of which interact with clusterin to form long-lived, stable complexes; also recorded: binds to all members of the ensemble of soluble oligomers”. Further, the “persistence of clusterin:Aβ complexes” value in data set [7] (formed at 100 nM, after dilution at picomolar concentrations) was “over 200 h”. In data set [8], the “effect on fibril formation, bulk measurements” value was “strongly inhibits fibril formation”.
